Assay results from ChEMBL document CHEMBL5678806, “NMS-P937, an orally available, specific small-molecule polo-like kinase 1 inhibitor with antitumor activity in solid and hematologic malignancies” (Mol Cancer Ther, 2012).
Active and inactive are the calls of the source. No cut-off for these calls is given here.

Columns and labels:
[1] = biological target: Serine/threonine-protein kinase PLK1 (Homo sapiens) (UniProt P53350); assay: Inhibition of PLK1 in human A2780 cells assessed as increased Histone H3 phosphorylation on Ser10 by Western blotting analysis; format: cell-based
[2] = system: A2780; assay: Induction of cell cycle arrest in human A2780 cells assessed as accumulation of cells in G2/M phase by measuring upregulated PLK1 expression incubated for 24 hrs by Western blotting analysis; format: functional, cell-based; settings: dose 0.02-0.2 µmol/L
In short: (§1)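 A2780 ovarian carcinoma cells treated 24 h with a range of concentrations, with DMSO and nocodazole controls. 20 µg protein extract separated by SDS-PAGE and immunoblotted with chemiluminescent detection. Probed for total and phospho-Thr210 PLK1, phospho-Ser10 histone H3, phospho-Thr199 NPM and phospho-Tyr15 CDK1. Total NPM, tubulin and total CDK1 served as loading controls.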

[3] = system: A2780; assay: Induction of cell cycle arrest in human A2780 cells assessed as accumulation of cells in G2/M phase by measuring CDK1 phosphorylation on Tyr15 incubated for 24 hrs by Western blotting analysis; format: functional, cell-based; settings: dose 0.02-0.2 µmol/L; in short: as §1
[4] = system: A2780; assay: Induction of cell cycle arrest in human A2780 cells assessed as accumulation of cells in G2/M phase by measuring Histone H3 phosphorylation on Ser10 incubated for 24 hrs by Western blotting analysis; format: functional, cell-based; settings: dose 0.02-0.2 µmol/L; in short: as §1
[5] = biological target: Serine/threonine-protein kinase PLK1 (Homo sapiens) (UniProt P53350); assay: Inhibition of PLK1 in human A2780 cells assessed as increased NPM phosphorylation on Thr199 by Western blotting analysis; format: cell-based
[6] = biological target: Serine/threonine-protein kinase PLK1 (Homo sapiens) (UniProt P53350); assay: Inhibition of PLK1 in human A2780 cells assessed as decreased TCTP phosphorylation on Ser46 by Western blotting analysis; settings: time 1.0 hrs
[7] = system: A2780; assay: Induction of cell cycle arrest in human A2780 cells assessed as accumulation of cells in G2/M phase by measuring PLK1 phosphorylation on Thr210 incubated for 24 hrs by Western blotting analysis; format: functional, cell-based; settings: dose 0.02-0.2 µmol/L; in short: as §1
[8] = system: A2780; assay: Induction of cell cycle arrest in human A2780 cells assessed as accumulation of cells in G2/M phase by measuring NPM phosphorylation on Thr199 incubated for 24 hrs by Western blotting analysis; format: functional, cell-based; settings: dose 0.02-0.2 µmol/L; in short: as §1
[9] = system: HT-29; assay: Antitumor activity against human HT-29 cells xenografted in nu/nu mouse assessed as tumor growth inhibition at 45 mg/kg, iv administered for 4 days relative to control; format: functional; settings: HT-29, 96 h, time 4 day, read-out: TGI
[10] = Antitumor activity against human Acute myeloid leukemic cell xenografted in nu/nu mouse assessed as increase in median survival time at 75 mg/kg, iv administered for 5 days and measured after 7 days (reference value: 34 days); format: functional, Leukemia cell; settings: time 5 day
[11] = Antitumor activity against human Acute myeloid leukemic cell xenografted in nu/nu mouse assessed as increase in median survival time at 75 mg/kg, iv administered for 5 days and measured after 7 days in presence of NMS-P937 (reference value: 34 days); format: functional, Leukemia cell; settings: time 5 day

Sequence of Serine/threonine-protein kinase PLK1 (Homo sapiens) (P53350 whole entry): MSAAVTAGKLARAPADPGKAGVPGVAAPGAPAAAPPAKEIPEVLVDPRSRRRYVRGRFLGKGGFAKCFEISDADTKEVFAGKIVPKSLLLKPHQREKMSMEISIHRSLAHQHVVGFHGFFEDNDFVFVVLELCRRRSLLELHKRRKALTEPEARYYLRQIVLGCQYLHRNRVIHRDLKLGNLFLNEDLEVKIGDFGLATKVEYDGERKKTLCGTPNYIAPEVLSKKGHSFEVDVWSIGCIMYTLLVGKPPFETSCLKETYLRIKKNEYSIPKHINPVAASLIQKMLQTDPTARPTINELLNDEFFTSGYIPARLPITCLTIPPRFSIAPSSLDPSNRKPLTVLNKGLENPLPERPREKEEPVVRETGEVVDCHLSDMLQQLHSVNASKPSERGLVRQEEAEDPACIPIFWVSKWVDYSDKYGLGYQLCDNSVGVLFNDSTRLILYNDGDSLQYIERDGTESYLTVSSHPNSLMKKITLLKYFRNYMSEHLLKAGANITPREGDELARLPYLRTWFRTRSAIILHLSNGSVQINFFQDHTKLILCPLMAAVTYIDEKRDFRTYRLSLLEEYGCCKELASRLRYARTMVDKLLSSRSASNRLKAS

For `COC(=O)Nc1nc2cc(C(=O)c3cccs3)ccc2[nH]1`, the inhibition [1] was “Active”, the Activity [2] was “Active” and the Activity [3] was “Active”. The Activity [4] was “Active”, the inhibition [5] was “Active” and the inhibition [6] was “Active”. The Activity [7] was “Active” and the Activity [8] was “Active”.
`CCc1c2c(nc3ccc(OC(=O)N4CCC(N5CCCCC5)CC4)cc13)-c1cc3c(c(=O)n1C2)COC(=O)[C@]3(O)CC` [IRINOTECAN] gave an inhibition in vivo at 45 mg/kg [9] of 64%, a Time [10] of 67 days and a Time [11] of 79 days.
